One data set concerns Plasmodium falciparum. In words: Antimalarial activity against chloroquine-sensitive Plasmodium falciparum 3D7. The class given is functional, organism-based. In outline:
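Chloroquine-sensitive P. falciparum 3D7 grown in vitro with ciprofloxacin as the reference standard; IC50 reported as mass concentration ± SE.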

Data set [1] deals with HEK293. The data set can be described thus: Cytotoxicity against human HEK293 cells 1 to 100 uM after 24 to 72 hrs by MTT assay. It is filed as cell-based. Summed up:
(§1)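 HEK-293 monolayers were kept in DMEM at 37 °C under 5% CO2 and seeded at about 4000 cells/well for 24 h. Medium was then replaced with fresh medium holding compound at 1, 10, 20, 30, 50 and 100 concentration units, and cells were incubated 24, 48 and 72 h. Viability was read by MTT and IC50 calculated.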
Background: Tetrazolium assays rely on reduction of a dye to a coloured formazan, in cell work by metabolically active cells.

Data set [2] relates to HEK293. The data set can be described thus: Cytotoxicity against human HEK293 cells after 24 to 72 hrs by MTT assay. It is filed as cell-based. In outline: as §1

≈ marks a conversion by molar mass, not a printed value.

What is called IC50 is the concentration at which inhibition is half-maximal. A lower IC50 goes with greater potency in that assay. In turn, `CCOC(=O)c1cn(Cc2c[nH]nn2)c2cc(Cl)c(F)cc2c1=O` displayed a half-inhibitory concentration (IC50) in the data set with Plasmodium falciparum of 1.33 µg/mL (≈ 3.79 µM). In addition, in the data set on HEK293 [1], the Activity result is given as “Toxic”.
Regarding `O=C(O)c1cn(C2CC2)c2cc(N3CCNCC3)c(F)cc2c1=O` [CIPROFLOXACIN], the concentration for half-maximal inhibition (IC50) in the data set on Plasmodium falciparum is 8.82 µg/mL (≈ 26.6 µM).
Still for that read-out and setting: the figure for `CCCn1cc(Cn2cc(C(=O)OCC)c(=O)c3cc(F)c(Cl)cc32)nn1` is 5.4 µg/mL (≈ 13.7 µM); for `CCOC(=O)c1cn(Cc2cn(CCO)nn2)c2cc(Cl)c(F)cc2c1=O` it is 14.3 µg/mL (≈ 36.3 µM).
As for `CCOC(=O)c1cn(Cc2cn(Cc3ccccc3)nn2)c2cc(Cl)c(F)cc2c1=O`, in the data set with Plasmodium falciparum, the IC50 was determined as 12.2 µg/mL (≈ 27.7 µM).
`CCCCn1cc(C(=O)OCC)c(=O)c2cc(F)c(Cl)cc21`: the IC50 with Plasmodium falciparum came out at 6.96 µg/mL (≈ 21.4 µM).
`O=C(O)c1c[nH]c2cc(Cl)c(F)cc2c1=O` had a concentration for half-maximal inhibition (IC50) in the data set with Plasmodium falciparum of 4.32 µg/mL (≈ 17.9 µM). In the data set on HEK293 [1], the Activity entry is recorded as “Non-toxic”.
For the compound `CCOC(=O)c1cn(Cc2ccccc2)c2cc(Cl)c(F)cc2c1=O`, the half-maximal inhibitory concentration (IC50) with Plasmodium falciparum worked out at 6.83 µg/mL (≈ 19 µM).
With `CCOC(=O)c1cn(Cc2cn(-c3ccc(F)c(Cl)c3)nn2)c2cc(Cl)c(F)cc2c1=O`, the concentration for half-maximal inhibition (IC50) in the data set with Plasmodium falciparum was 3.4 µg/mL (≈ 7.09 µM); with HEK293 [2] it was 41.9 µM.
As to `C#CCn1cc(C(=O)OCC)c(=O)c2cc(F)c(Cl)cc21`, the IC50 with Plasmodium falciparum came out at 3.46 µg/mL (≈ 11.2 µM).
The same measure, in the same setting: the figure for `CCOC(=O)c1cn(Cc2cn(-c3ccc(Cl)cc3)nn2)c2cc(Cl)c(F)cc2c1=O` is 13 µg/mL (≈ 28.2 µM).
Turning to `CCOC(=O)c1cn(C(C)C)c2cc(Cl)c(F)cc2c1=O`, half-maximal inhibition in the data set with Plasmodium falciparum (IC50) required 6.97 µg/mL (≈ 22.3 µM).
`CCOC(=O)c1cn(Cc2cn(CC(=O)OC)nn2)c2cc(Cl)c(F)cc2c1=O` came in with an IC50 in the data set on Plasmodium falciparum of 5.26 µg/mL (≈ 12.4 µM).
Still for that read-out and setting: for `CCOC(=O)c1cn(CCO)c2cc(Cl)c(F)cc2c1=O` the value was 4.26 µg/mL (≈ 13.6 µM).
`CCOC(=O)c1cn(CC)c2cc(Cl)c(F)cc2c1=O` had a half-inhibitory concentration (IC50) in the data set with Plasmodium falciparum of 15.2 µg/mL (≈ 51.1 µM).
`CCOC(=O)c1cn(Cc2cn(-c3cccc(Cl)c3)nn2)c2cc(Cl)c(F)cc2c1=O` gave a half-inhibitory concentration (IC50) in the data set on Plasmodium falciparum of 2.73 µg/mL (≈ 5.92 µM).
On the same count and under the same terms, for `CCCn1cc(C(=O)OCC)c(=O)c2cc(F)c(Cl)cc21` the value was 4.86 µg/mL (≈ 15.6 µM).
`CCOC(=O)c1cn(Cc2cn(-c3ccnc4cc(Cl)ccc34)nn2)c2cc(Cl)c(F)cc2c1=O` registered an IC50 in the data set on Plasmodium falciparum of 4.06 µg/mL (≈ 7.92 µM). Also, the Activity result in the data set with HEK293 [1] was “Non-toxic”.
`CCOC(=O)c1cn(CC#N)c2cc(Cl)c(F)cc2c1=O` gave an IC50 with Plasmodium falciparum of 2.56 µg/mL (≈ 8.29 µM).
As to `CCOC(=O)c1cn(Cc2cn(-c3ccc(F)cc3)nn2)c2cc(Cl)c(F)cc2c1=O`, the concentration for half-maximal inhibition (IC50) with Plasmodium falciparum came out at 4.3 µg/mL (≈ 9.67 µM); in the data set with HEK293 [2], 63.8 µM.
`CCOC(=O)c1c[nH]c2cc(Cl)c(F)cc2c1=O` displayed a concentration for half-maximal inhibition (IC50) in the data set with Plasmodium falciparum of 5.81 µg/mL (≈ 21.5 µM).
Still for that read-out and setting: the figure for `CCOC(=O)c1cn(C)c2cc(Cl)c(F)cc2c1=O` is 11.8 µg/mL (≈ 41.7 µM).

The record behind these values is ChEMBL document CHEMBL1955758, “Synthesis and in vitro antiplasmodial activities of fluoroquinolone analogs” (Eur J Med Chem, 2012).
